Assay results gathered from unrelated publications.
Protocols differ between the studies behind these lines.
Cell line: MCF7
Effect on: cell growth or viability

CC(=O)O[C@H]1C(=O)[C@@]2(C)[C@H]([C@H](OC(=O)c3ccccc3)[C@]3(O)C[C@H](OC(=O)[C@H](O)[C@@H](NC(=O)c4ccccc4)c4ccccc4)C(C)=C1C3(C)C)[C@]1(OC(C)=O)CO[C@@H]1C[C@@H]2O — IC50 (MTT; 48 h): 0.006 µM
Oc1ncnc2cc(Nc3nc(-c4ccc(C(F)(F)F)cc4)cs3)ccc12 — IC50 (MTT): 2.86 µM
O=C(NC(=S)NCCNC(=S)NC(=O)c1ccc2ccccc2c1)c1ccc2ccccc2c1 — IC50 (48 h): 1.2 µM
CS(=O)(=O)c1ccc(-n2cc(C=N/N=c3\[nH]c(-c4ccc(Br)cc4)cs3)c(-c3ccc([N+](=O)[O-])cc3)n2)cc1 — IC50 (MTT; 48 h): 19.9 µM
Oc1ccc(-c2ccc3ncnc(Nc4cccc(C(F)(F)F)c4)c3c2)cc1 — IC50 (MTT; 24 h): 6.19 µM
O=C(N/N=C/CN1CCCCC1)Nc1cc2c(Nc3ccc(F)c(Cl)c3)ncnc2cc1O[C@H]1CCOC1 — IC50 (MTT; 72 h): 1.53 µM
Clc1ccnc2c1ccc1c(Cl)ccnc12 — IC50 (MTT; 48 h): > 50 µM
C[C@H]1[C@@H](O)O[C@@H]2O[C@@]3(C)CC[C@H]4[C@H](C)CC[C@@H]1[C@@]24OO3 — IC50 (CCK-8; 48 h): > 50 µM
O=C(/N=C1\S/C(=C\c2ccc(Cl)cc2)C(=O)N1C1CCCCC1)c1ccc2ccccc2c1 — IC50 (48 h): 6.93 µM
O=S(=O)(NN=Cc1cn(CCN2CCOCC2)c2ccccc12)c1ccccc1 — IC50 (MTT; 48 h): 73.2 µM
COc1cccc2c3c(c[n+](C)c12)sc1cccc(F)c13 — IC50 (MTT; 72 h): 3 µM
CC1(C)CC[C@]2(C)CC[C@]3(C)C(=CC[C@@H]4[C@@]5(C)CC[C@H](O)C(C)(C)[C@@H]5CC[C@]43C)[C@@H]2C1 — IC50 (WST-1; 48 h): 63.6 µM
Cc1ccc2nc(-c3ccc(Cl)cc3Cl)[nH]c2c1 — IC50 (MTT; 48 h): 57.2 µM
CCN(CC)C(=S)NC(=O)c1ccc2ccccc2c1 — IC50 (48 h): 4.72 µM
CN1CCN(C/C=N/NC(=O)Nc2cc3c(Nc4ccc(F)c(Cl)c4)ncnc3cc2O[C@H]2CCOC2)CC1 — IC50 (MTT; 72 h): 2.04 µM
COc1c2c(cc3c1OCO3)[C@]13C=C[C@H](OC)C[C@H]1N(C2)C[C@H]3OC(=O)c1cccc(C)c1 — IC50 (WST-1): > 10 µM
COc1ccc(Nc2nc(-n3nc(C)cc3C)nc(-n3nc(C)cc3C)n2)cc1 — IC50 (MTT; 72 h): 12 µM
COc1cccc2c1C(=O)c1c(O)c3c(c(O)c1C2=O)C[C@@](O)(C(=O)CO)C[C@@H]3O[C@H]1C[C@H](N)[C@H](O)[C@H](C)O1 — IC50 (resazurin; 72 h): 0.24 µM
COc1ccc(-c2nc3ccccc3[nH]2)cc1OC — IC50 (MTT; 48 h): > 100 µM
COc1ccc(O)c(/C=N/c2nc(Oc3ccccc3)nn2-c2ccc(C(=O)O)cc2)c1 — IC50 (MTT): 27.5 µM
CC(C)Cc1ccc(-c2nn(-c3ccc(S(C)(=O)=O)cc3)cc2/C=N/N=c2\[nH]c(-c3ccc([N+](=O)[O-])cc3)cs2)cc1 — IC50 (MTT; 48 h): 2.85 µM
Cc1ccc2nc(-c3ccccc3O)[nH]c2c1 — IC50 (MTT; 48 h): 18 µM
O=C(CCl)Nc1ccc2c(Nc3cccc(C(F)(F)F)c3)ncnc2c1 — IC50 (MTT; 24 h): 7.78 µM
Oc1ncnc2cc(Nc3nc(-c4ccc(F)cc4)cs3)ccc12 — IC50 (MTT): 3.71 µM
Oc1c(I)cc(I)c2cccnc12 — IC50 (MTT; 48 h): 75.1 µM
O=c1c(O)c(-c2ccc(O)c(O)c2)oc2cc(O)cc(O)c12 — IC50 (WST-1; 48 h): 11.7 µM
COc1cc2ncnc(Nc3ccc(F)c(Cl)c3)c2cc1NC(=O)N/N=C/CN1CCOCC1 — IC50 (MTT; 72 h): 7.43 µM
COc1ccc(S(=O)(=O)NN=Cc2cn(CCN3CCOCC3)c3ccccc23)cc1 — IC50 (MTT; 48 h): 62.8 µM
COc1cc2ncnc(Nc3ccc(F)c(Cl)c3)c2cc1NC(=O)N/N=C/c1cccn1CCN1CCCC1 — IC50 (MTT; 72 h): 2.45 µM
O=c1ccn(Cc2cn(-c3c4ccccc4nc4ccccc34)nn2)c(=O)[nH]1 — IC50 (MTT): 10.9 µM
Cc1ccc2nc(-c3cccnc3)[nH]c2c1 — IC50 (MTT; 48 h): 51.1 µM
COc1cccc(C(c2c(N)nc(SCC(N)=O)[nH]c2=O)c2c(N)nc(SCC(N)=O)[nH]c2=O)c1 — IC50 (MTT; 72 h): > 100 µM
COc1cc(/C=C/C(=O)c2ccc(NC(=O)c3ccccc3CN3C(=O)c4ccccc4C3=O)cc2)cc(OC)c1OC — IC50 (MTT; 72 h): 1.88 µM
CSc1nc(/N=C/c2cc([N+](=O)[O-])ccc2O)n(-c2ccc(C(=O)O)cc2)n1 — IC50 (MTT): 20 µM
CCOc1ccc(-c2nc3ccc(C)cc3[nH]2)cc1 — IC50 (MTT; 48 h): > 100 µM
O=C(O)c1ccc(-n2nc(Oc3ccccc3)nc2/N=C/c2cc([N+](=O)[O-])ccc2O)cc1 — IC50 (MTT): 21.6 µM
COc1cccc(-c2nc3ccc(C)cc3[nH]2)c1 — IC50 (MTT; 48 h): 50.6 µM
O=S(=O)(NN=Cc1cn(CCN2CCOCC2)c2ccccc12)c1ccc2ccccc2c1 — IC50 (MTT; 48 h): 29.9 µM
COc1cc(Nc2nccc(-c3cnn4nc(OC)ccc34)n2)cc(C(F)(F)F)c1 — IC50 (ATP luminescence): 0.95 µM
CCN(CC)C/C=N/NC(=O)Nc1cc2c(Nc3ccc(F)c(Cl)c3)ncnc2cc1OC — IC50 (MTT; 72 h): 3.28 µM
C=CCn1c(-c2ccc(Cl)cc2)nc2ccc(C)cc21 — IC50 (MTT): 22.2 µM
FC(F)(F)c1cccc(Nc2ncnc3ccc(-c4ccsc4)cc23)c1 — IC50 (MTT; 24 h): 4.39 µM
O=C(N/N=C/c1cccn1CCCN1CCOCC1)Nc1cc2c(Nc3ccc(F)c(Cl)c3)ncnc2cc1O[C@H]1CCOC1 — IC50 (MTT; 72 h): 5.57 µM
COc1cccc(-c2nc3ccccc3n2Cc2ccccc2)c1 — IC50 (MTT): 24.8 µM
C1CCCC1.C1CCCC1.[Cl][W][Cl] — IC50 (MTT): 630 µM
COc1cc2ncnc(Nc3ccc(F)c(Cl)c3)c2cc1NC(=O)N/N=C/c1cccn1CCCN1CCN(C)CC1 — IC50 (MTT; 72 h): 2.43 µM
CCNC(=S)NC(=O)c1ccc2ccccc2c1 — IC50 (48 h): 6.26 µM
O=C1Nc2c(C(F)(F)F)cccc2[C@@]1(c1ccc(O)cc1)c1ccc(OC(F)(F)F)cc1 — IC50 (resazurin; 72 h): 0.014 µM
COc1cc2c(Nc3ccc(NC(=O)c4ccccc4)cc3)ncnc2cc1OCCCN1CCOCC1 — IC50 (MTS; 48 h): 3.1 µM
